The target of the experiment is Sodium channel protein type 5 subunit alpha (Homo sapiens, UniProt Q14524). The experiment can be described thus: Inhibition of human Nav1.5 expressed in HEK293 cells assessed as inward peak current by ion-works quattro patch clamp electrophysiology method. The format is cell-based. The essentials:
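Stable HEK293 line expressing human NaV1.5, recorded by population patch clamp on the IonWorks Quattro.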
A general note: Patch clamp records ionic current or voltage across a cell membrane.

Among the data in ChEMBL document CHEMBL3797186, “Single Residue Substitutions That Confer Voltage-Gated Sodium Ion Channel Subtype Selectivity in the NaV1.7 Inhibitory Peptide GpTx-1” (J Med Chem, 2016) are IC50 values, retold here.

Structures are written as SMILES. Positions of bridges follow the written chain, without caps; N, C: chain ends. Residues, ends and D or L forms follow the SMILES beside them. Bounds are passed on as bounds.

Sodium channel protein type 5 subunit alpha, sequence (Q14524 whole entry): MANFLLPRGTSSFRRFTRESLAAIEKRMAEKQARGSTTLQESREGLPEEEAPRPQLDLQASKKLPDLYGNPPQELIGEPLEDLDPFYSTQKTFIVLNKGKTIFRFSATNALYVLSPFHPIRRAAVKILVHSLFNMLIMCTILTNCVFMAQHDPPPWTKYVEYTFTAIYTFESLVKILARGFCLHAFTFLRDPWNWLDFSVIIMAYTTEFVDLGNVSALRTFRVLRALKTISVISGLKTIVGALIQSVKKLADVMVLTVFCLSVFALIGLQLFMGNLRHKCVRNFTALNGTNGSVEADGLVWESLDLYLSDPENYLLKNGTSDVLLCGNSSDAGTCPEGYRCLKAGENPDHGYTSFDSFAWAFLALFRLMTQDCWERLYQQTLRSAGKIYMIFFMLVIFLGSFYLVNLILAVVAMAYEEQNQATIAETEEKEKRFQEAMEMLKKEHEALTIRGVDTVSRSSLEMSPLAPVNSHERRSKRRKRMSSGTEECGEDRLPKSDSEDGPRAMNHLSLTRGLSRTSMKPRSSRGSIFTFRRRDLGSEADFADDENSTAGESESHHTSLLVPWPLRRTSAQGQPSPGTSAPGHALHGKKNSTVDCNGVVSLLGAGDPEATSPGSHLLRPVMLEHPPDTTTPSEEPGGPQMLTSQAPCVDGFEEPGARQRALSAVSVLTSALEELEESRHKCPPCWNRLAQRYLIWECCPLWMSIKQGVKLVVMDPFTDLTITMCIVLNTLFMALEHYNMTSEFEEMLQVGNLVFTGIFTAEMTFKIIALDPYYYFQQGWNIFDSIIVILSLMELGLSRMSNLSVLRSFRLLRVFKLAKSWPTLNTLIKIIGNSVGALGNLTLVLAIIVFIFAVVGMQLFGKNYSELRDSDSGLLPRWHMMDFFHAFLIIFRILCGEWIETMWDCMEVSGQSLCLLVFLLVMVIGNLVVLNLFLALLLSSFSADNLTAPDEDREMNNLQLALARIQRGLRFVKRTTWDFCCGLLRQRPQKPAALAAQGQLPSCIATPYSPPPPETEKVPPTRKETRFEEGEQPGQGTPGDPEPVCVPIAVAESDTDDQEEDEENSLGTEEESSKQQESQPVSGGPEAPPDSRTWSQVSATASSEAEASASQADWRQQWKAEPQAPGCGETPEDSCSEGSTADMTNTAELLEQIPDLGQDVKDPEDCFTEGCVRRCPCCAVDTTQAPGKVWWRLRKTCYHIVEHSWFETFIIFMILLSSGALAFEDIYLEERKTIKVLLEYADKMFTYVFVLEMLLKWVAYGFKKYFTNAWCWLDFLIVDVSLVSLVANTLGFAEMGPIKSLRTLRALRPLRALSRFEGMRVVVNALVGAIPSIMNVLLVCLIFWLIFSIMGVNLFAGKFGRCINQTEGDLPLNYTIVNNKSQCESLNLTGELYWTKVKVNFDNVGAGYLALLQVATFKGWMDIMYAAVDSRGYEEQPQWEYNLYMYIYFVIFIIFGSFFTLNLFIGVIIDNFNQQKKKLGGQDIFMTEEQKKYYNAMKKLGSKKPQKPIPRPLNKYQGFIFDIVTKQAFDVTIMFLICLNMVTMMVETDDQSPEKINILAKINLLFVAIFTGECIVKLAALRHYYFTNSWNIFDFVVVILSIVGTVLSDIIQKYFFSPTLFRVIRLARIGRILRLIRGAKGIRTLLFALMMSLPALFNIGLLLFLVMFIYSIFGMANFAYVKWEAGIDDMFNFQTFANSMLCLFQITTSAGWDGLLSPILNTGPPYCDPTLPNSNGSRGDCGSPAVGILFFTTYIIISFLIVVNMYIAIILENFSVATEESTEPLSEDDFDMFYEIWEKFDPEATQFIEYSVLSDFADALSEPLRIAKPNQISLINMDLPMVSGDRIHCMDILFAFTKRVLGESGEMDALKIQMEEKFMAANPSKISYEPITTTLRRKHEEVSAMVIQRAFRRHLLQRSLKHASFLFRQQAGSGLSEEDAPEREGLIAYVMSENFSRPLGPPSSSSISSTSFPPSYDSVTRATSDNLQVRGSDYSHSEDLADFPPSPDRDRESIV

For `CC[C@H](C)[C@@H]1NC(=O)[C@@H]2CSSC[C@@H]3NC(=O)[C@H](C(C)C)NC(=O)[C@H](CC(C)C)NC(=O)[C@H](CC(N)=O)NC(=O)[C@@H]4CCCN4C(=O)[C@H](CCCNC(=N)N)NC(=O)[C@H](CSSC[C@H](NC(=O)[C@@H](N)CC(=O)O)C(=O)N[C@@H](CCCNC(=N)N)C(=O)NCC(=O)N[C@@H](Cc4ccccc4)C(=O)N[C@@H](CCSC)C(=O)N[C@@H](CCCNC(=N)N)C(=O)N[C@@H](CCCCN)C(=O)N2)NC(=O)[C@H](CSSC[C@@H](C(=O)N[C@@H](CCCCN)C(=O)N[C@@H](Cc2ccc(O)cc2)C(=O)N[C@H](C(=O)N[C@@H](Cc2ccccc2)C(N)=O)C(C)C)NC(=O)[C@H](Cc2c[nH]c4ccccc24)NC(=O)[C@H](CCCCN)NC(=O)[C@H](Cc2cnc[nH]2)NC(=O)[C@H]([C@@H](C)O)NC(=O)[C@H](CCCNC(=N)N)NC(=O)[C@H](CO)NC3=O)NC(=O)[C@H](CCCCN)NC(=O)[C@H](CC(=O)O)NC(=O)[C@H](CC(N)=O)NC(=O)[C@H](CC(=O)O)NC(=O)[C@@H]2CCCN2C1=O` (H-DCRGFMRKCIPDNDKCCRPNLVCSRTHKWCKYVF-NH2; disulfide 2-17, 9-23, 16-30), the half-maximal inhibitory concentration (IC50) (usually the midpoint of a concentration-inhibition curve) was over 5 µM.
For the compound `CC[C@H](C)[C@@H]1NC(=O)[C@@H]2CSSC[C@@H]3NC(=O)[C@H](C(C)C)NC(=O)[C@H](CC(C)C)NC(=O)[C@H](CC(N)=O)NC(=O)[C@@H]4CCCN4C(=O)[C@H](CCCNC(=N)N)NC(=O)[C@H](CSSC[C@H](NC(=O)[C@@H](N)CC(=O)O)C(=O)N[C@@H](CC(C)C)C(=O)NCC(=O)N[C@@H](Cc4ccccc4)C(=O)N[C@@H](CCSC)C(=O)N[C@@H](CCCNC(=N)N)C(=O)N[C@@H](CCCCN)C(=O)N2)NC(=O)[C@H](CSSC[C@@H](C(=O)N[C@@H](CCCCN)C(=O)N[C@@H](Cc2ccc(O)cc2)C(=O)N[C@H](C(=O)N[C@@H](Cc2ccccc2)C(N)=O)C(C)C)NC(=O)[C@H](Cc2c[nH]c4ccccc24)NC(=O)[C@H](CCCCN)NC(=O)[C@H](Cc2c[nH]c4ccccc24)NC(=O)[C@H]([C@@H](C)O)NC(=O)[C@H](CCCNC(=N)N)NC(=O)[C@H](CO)NC3=O)NC(=O)[C@H](CCCCN)NC(=O)[C@H](CC(=O)O)NC(=O)[C@H](CC(N)=O)NC(=O)[C@H](CC(=O)O)NC(=O)[C@@H]2CCCN2C1=O` (H-DCLGFMRKCIPDNDKCCRPNLVCSRTWKWCKYVF-NH2; disulfide 2-17, 9-23, 16-30), the IC50 was over 5 µM.
Turning to `CC[C@H](C)[C@@H]1NC(=O)[C@@H]2CSSC[C@@H]3NC(=O)[C@H](C(C)C)NC(=O)[C@H](CC(C)C)NC(=O)[C@H](CC(N)=O)NC(=O)[C@@H]4CCCN4C(=O)[C@H](CCCNC(=N)N)NC(=O)[C@H](CSSC[C@H](NC(=O)[C@@H](N)CC(=O)O)C(=O)N[C@@H](CC(C)C)C(=O)NCC(=O)N[C@@H](Cc4ccccc4)C(=O)N[C@@H](CCSC)C(=O)N[C@@H](CCCNC(=N)N)C(=O)N[C@@H](CCCCN)C(=O)N2)NC(=O)[C@H](CSSC[C@@H](C(=O)N[C@@H](CCCCN)C(=O)N[C@@H](Cc2ccc(O)cc2)C(=O)N[C@H](C(N)=O)C(C)C)NC(=O)[C@H](Cc2c[nH]c4ccccc24)NC(=O)[C@H](CCCCN)NC(=O)[C@H](Cc2cnc[nH]2)NC(=O)[C@H]([C@@H](C)O)NC(=O)[C@H](CCCNC(=N)N)NC(=O)[C@H](CO)NC3=O)NC(=O)[C@H](CCCCN)NC(=O)[C@H](CC(=O)O)NC(=O)[C@H](CC(N)=O)NC(=O)[C@H](CC(=O)O)NC(=O)[C@@H]2CCCN2C1=O` (H-DCLGFMRKCIPDNDKCCRPNLVCSRTHKWCKYV-NH2; disulfide 2-17, 9-23, 16-30), the IC50 was over 5 µM.
As for `CC[C@H](C)[C@@H]1NC(=O)[C@@H]2CSSC[C@@H]3NC(=O)[C@H](C(C)C)NC(=O)[C@H](CC(C)C)NC(=O)[C@H](CC(N)=O)NC(=O)[C@@H]4CCCN4C(=O)[C@H](CCCNC(=N)N)NC(=O)[C@H](CSSC[C@H](NC(=O)[C@@H](N)CC(=O)O)C(=O)N[C@@H](CC(C)C)C(=O)NCC(=O)N[C@@H](Cc4ccccc4)C(=O)N[C@@H](CCSC)C(=O)N[C@@H](CCCNC(=N)N)C(=O)N[C@@H](CCCCN)C(=O)N2)NC(=O)[C@H](CSSC[C@@H](C(=O)N[C@@H](CCCCN)C(=O)N[C@@H](Cc2ccc(O)cc2)C(=O)N[C@H](C(=O)N[C@@H](Cc2ccccc2)C(N)=O)C(C)C)NC(=O)[C@H](Cc2c[nH]c4ccccc24)NC(=O)[C@H](CCCCN)NC(=O)[C@H](CCCCN)NC(=O)[C@H]([C@@H](C)O)NC(=O)[C@H](CCCNC(=N)N)NC(=O)[C@H](CO)NC3=O)NC(=O)[C@H](CCCCN)NC(=O)[C@H](CC(=O)O)NC(=O)[C@H](CC(N)=O)NC(=O)[C@H](CC(=O)O)NC(=O)[C@@H]2CCCN2C1=O` (H-DCLGFMRKCIPDNDKCCRPNLVCSRTKKWCKYVF-NH2; disulfide 2-17, 9-23, 16-30), the IC50 is over 5 µM.
With `CC[C@H](C)[C@@H]1NC(=O)[C@@H]2CSSC[C@@H]3NC(=O)[C@H](C(C)C)NC(=O)[C@H](CC(C)C)NC(=O)[C@H](CC(N)=O)NC(=O)[C@@H]4CCCN4C(=O)[C@H](CCCNC(=N)N)NC(=O)[C@H](CSSC[C@H](NC(=O)[C@@H](N)CC(=O)O)C(=O)N[C@@H](CC(C)C)C(=O)NCC(=O)N[C@@H](Cc4ccccc4)C(=O)N[C@@H](CCSC)C(=O)N[C@@H](CCCNC(=N)N)C(=O)N[C@@H](CCCCN)C(=O)N2)NC(=O)[C@H](CSSC[C@@H](C(=O)N[C@@H](CCCCN)C(=O)N[C@@H](Cc2ccc(O)cc2)C(=O)N[C@H](C(=O)N[C@@H](Cc2ccccc2)C(N)=O)C(C)C)NC(=O)[C@H](Cc2c[nH]c4ccccc24)NC(=O)[C@H](CCCCN)NC(=O)[C@H](Cc2cnc[nH]2)NC(=O)[C@H]([C@@H](C)O)NC(=O)[C@H](CCCCN)NC(=O)[C@H](CO)NC3=O)NC(=O)[C@H](CCCCN)NC(=O)[C@H](CC(=O)O)NC(=O)[C@H](CC(N)=O)NC(=O)[C@H](CC(=O)O)NC(=O)[C@@H]2CCCN2C1=O` (H-DCLGFMRKCIPDNDKCCRPNLVCSKTHKWCKYVF-NH2; disulfide 2-17, 9-23, 16-30) the figure was over 5 µM; with `CC[C@H](C)[C@@H]1NC(=O)[C@@H]2CSSC[C@@H]3NC(=O)[C@H](C(C)C)NC(=O)[C@H](CC(C)C)NC(=O)[C@H](CC(N)=O)NC(=O)[C@@H]4CCCN4C(=O)[C@H](CCCNC(=N)N)NC(=O)[C@H](CSSC[C@H](NC(=O)[C@@H](N)CC(=O)O)C(=O)N[C@@H](CC(C)C)C(=O)N[C@@H](CCC(=O)O)C(=O)N[C@@H](Cc4ccccc4)C(=O)N[C@@H](CCSC)C(=O)N[C@@H](CCCNC(=N)N)C(=O)N[C@@H](CCCCN)C(=O)N2)NC(=O)[C@H](CSSC[C@@H](C(=O)N[C@@H](CCCCN)C(=O)N[C@@H](Cc2ccc(O)cc2)C(=O)N[C@H](C(=O)N[C@@H](Cc2ccccc2)C(N)=O)C(C)C)NC(=O)[C@H](Cc2c[nH]c4ccccc24)NC(=O)[C@H](CCCCN)NC(=O)[C@H](Cc2cnc[nH]2)NC(=O)[C@H]([C@@H](C)O)NC(=O)[C@H](CCCNC(=N)N)NC(=O)[C@H](CO)NC3=O)NC(=O)[C@H](CCCCN)NC(=O)[C@H](CC(=O)O)NC(=O)[C@H](CC(N)=O)NC(=O)[C@H](CC(=O)O)NC(=O)[C@@H]2CCCN2C1=O` (H-DCLEFMRKCIPDNDKCCRPNLVCSRTHKWCKYVF-NH2; disulfide 2-17, 9-23, 16-30), over 5 µM; with `CC[C@H](C)[C@@H]1NC(=O)[C@@H]2CSSC[C@@H]3NC(=O)[C@H](C(C)C)NC(=O)[C@H](CC(C)C)NC(=O)[C@H](CC(N)=O)NC(=O)[C@@H]4CCCN4C(=O)[C@H](CCCNC(=N)N)NC(=O)[C@H](CSSC[C@H](NC(=O)[C@@H](N)CC(=O)O)C(=O)N[C@@H](CC(C)C)C(=O)NCC(=O)N[C@@H](Cc4ccccc4)C(=O)N[C@@H](CCC(=O)O)C(=O)N[C@@H](CCCNC(=N)N)C(=O)N[C@@H](CCCCN)C(=O)N2)NC(=O)[C@H](CSSC[C@@H](C(=O)N[C@@H](CCCCN)C(=O)N[C@@H](Cc2ccc(O)cc2)C(=O)N[C@H](C(=O)N[C@@H](Cc2ccccc2)C(N)=O)C(C)C)NC(=O)[C@H](Cc2c[nH]c4ccccc24)NC(=O)[C@H](CCCCN)NC(=O)[C@H](Cc2cnc[nH]2)NC(=O)[C@H]([C@@H](C)O)NC(=O)[C@H](CCCNC(=N)N)NC(=O)[C@H](CO)NC3=O)NC(=O)[C@H](CCCCN)NC(=O)[C@H](CC(=O)O)NC(=O)[C@H](CC(N)=O)NC(=O)[C@H](CC(=O)O)NC(=O)[C@@H]2CCCN2C1=O` (H-DCLGFERKCIPDNDKCCRPNLVCSRTHKWCKYVF-NH2; disulfide 2-17, 9-23, 16-30), over 5 µM.
As for `CC[C@H](C)[C@@H]1NC(=O)[C@@H]2CSSC[C@@H]3NC(=O)[C@H](C(C)C)NC(=O)[C@H](CC(C)C)NC(=O)[C@H](CC(N)=O)NC(=O)[C@@H]4CCCN4C(=O)[C@H](CCCNC(=N)N)NC(=O)[C@H](CSSC[C@H](NC(=O)[C@@H](N)CCCNC(=N)N)C(=O)N[C@@H](CC(C)C)C(=O)NCC(=O)N[C@@H](Cc4ccccc4)C(=O)N[C@@H](CCSC)C(=O)N[C@@H](CCCNC(=N)N)C(=O)N[C@@H](CCCCN)C(=O)N2)NC(=O)[C@H](CSSC[C@@H](C(=O)N[C@@H](CCCCN)C(=O)N[C@@H](Cc2ccc(O)cc2)C(=O)N[C@H](C(=O)N[C@@H](Cc2ccccc2)C(N)=O)C(C)C)NC(=O)[C@H](Cc2c[nH]c4ccccc24)NC(=O)[C@H](CCCCN)NC(=O)[C@H](Cc2cnc[nH]2)NC(=O)[C@H]([C@@H](C)O)NC(=O)[C@H](CCCNC(=N)N)NC(=O)[C@H](CO)NC3=O)NC(=O)[C@H](CCCCN)NC(=O)[C@H](CC(=O)O)NC(=O)[C@H](CC(N)=O)NC(=O)[C@H](CC(=O)O)NC(=O)[C@@H]2CCCN2C1=O` (H-RCLGFMRKCIPDNDKCCRPNLVCSRTHKWCKYVF-NH2; disulfide 2-17, 9-23, 16-30), the half-inhibitory concentration (IC50) was over 5 µM.
